In ChEMBL document CHEMBL1828597, “Tyrosyl-tRNA synthetase inhibitors as antibacterial agents: synthesis, molecular docking and structure-activity relationship analysis of 3-aryl-4-arylaminofuran-2(5H)-ones” (Eur J Med Chem, 2011):
pIC50: −log10 of the molar value. In brackets after ≈: the same amount, converted by molar mass.

Key:
Candida albicans = test: Antifungal activity against Candida albicans ATCC 10231 after 48 hrs by MTT assay; settings: ATCC 10231, 48 h
Staphylococcus aureus = test: Antibacterial activity against Staphylococcus aureus ATCC 25923 after 24 hrs by MTT assay; assay type: functional; settings: ATCC 25923, 24 h
Method in brief: (§1)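 LB medium, inocula of about 10⁵ cfu/mL in 96-well plates against serially diluted compounds (DMSO stock diluted in 50% v/v DMSO/PBS), 37 °C for 24 h. Read-out: PBS containing 2 mg/mL MTT added for 4–5 h at room temperature, wells emptied, solubilizer added for 12 h at room temperature, then OD at 550 nm. MIC₅₀ from this colorimetric read.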

Escherichia coli = test: Antibacterial activity against Escherichia coli ATCC 35218 after 24 hrs by MTT assay; assay type: functional; settings: ATCC 35218, 24 h
Method in brief: as §1

[1] = Inhibition of Staphylococcus aureus TyrRS assessed as inhibition of [3H]tyrosine incorporation after 10 mins by liquid scintillation counting
Bacillus subtilis = test: Antibacterial activity against Bacillus subtilis ATCC 6633 after 24 hrs by MTT assay; assay type: functional; settings: ATCC 6633, 24 h
Method in brief: as §1

Structure (SMILES)	MIC50 (Candida albicans) [µg/mL]	MIC50 (Staphylococcus aureus) [µg/mL]	MIC50 (Escherichia coli) [µg/mL]	pIC50 [1]	MIC50 (Bacillus subtilis) [µg/mL]
COc1ccccc1NC1=C(c2cccc(Cl)c2)C(=O)OC1	> 50	49.4 (≈ 156 µM)	> 50	4.49	> 50
CN(C1=C(c2ccc(Br)cc2)C(=O)OC1)c1ccccc1	> 50	45.8 (≈ 133 µM)	> 50	4.53	> 50
CC(=O)N1CCN(c2ccc(OCC3COC(Cn4ccnc4)(c4ccc(Cl)cc4Cl)O3)cc2)CC1 (centres undefined) [KETOCONAZOLE]	4.1 (≈ 7.71 µM)				
COc1ccc(NC2=C(c3ccc(Br)cc3)C(=O)OC2)cc1	> 50	> 50	> 50	4.01	> 50
O=C1OCC(Nc2cc(Cl)cc(Cl)c2)=C1c1ccc(O)cc1	10.2 (≈ 30.3 µM)	2.9 (≈ 8.63 µM)	> 50	5.46	9.8 (≈ 29.2 µM)
O=C1OCC(Nc2cccc([N+](=O)[O-])c2)=C1c1ccc(Br)cc1	26.3 (≈ 70.1 µM)	10.8 (≈ 28.8 µM)	> 50	4.99	28.6 (≈ 76.2 µM)
O=C1OCC(Nc2ccccc2[N+](=O)[O-])=C1c1cccc(Cl)c1	> 50	> 50	> 50	4.30	> 50
O=C1OCC(Nc2ccc(O)cc2)=C1c1ccc(Br)cc1	> 50	> 50	> 50	4.07	> 50
COc1cc(NC2=C(c3ccc(Br)cc3)C(=O)OC2)cc(OC)c1	> 50	> 50	> 50	4.76	> 50
Cc1ccc(NC2=C(c3ccc(Br)cc3)C(=O)OC2)cc1	> 50	> 50	> 50	< 4.00	> 50
O=C1OCC(Nc2cccc(Cl)c2)=C1c1ccccc1	41.8 (≈ 146 µM)	32.1 (≈ 112 µM)	> 50	4.68	> 50
O=C1OCC(Nc2cc(F)cc(F)c2)=C1c1ccc(Br)cc1	21.7 (≈ 59.3 µM)	7.1 (≈ 19.4 µM)	> 50	5.20	19.4 (≈ 53 µM)
O=C1OCC(Nc2ccc([N+](=O)[O-])cc2)=C1c1ccc(Br)cc1	> 50	> 50	> 50	4.20	> 50
O=C1OCC(Nc2cc(Br)cc(Br)c2)=C1c1cccc(Br)c1	8.5 (≈ 17.4 µM)	2.3 (≈ 4.71 µM)	> 50	5.72	8.8 (≈ 18 µM)
O=C1OCC(Nc2cc(Cl)cc(Cl)c2)=C1c1ccc(Br)cc1	5.8 (≈ 14.5 µM)	0.42 (≈ 1.05 µM)	> 50	6.41	2.2 (≈ 5.51 µM)
O=C1OCC(Nc2cccc(Cl)c2)=C1c1ccc(Br)cc1	9 (≈ 24.7 µM)	2.5 (≈ 6.86 µM)	> 50	5.77	11.3 (≈ 31 µM)
O=C1OCC(Nc2ccc(Cl)cc2)=C1c1ccc(Br)cc1	25.7 (≈ 70.5 µM)	12.6 (≈ 34.6 µM)	> 50	4.82	> 50
O=C1OCC(Nc2cccc(Cl)c2)=C1c1ccc(Cl)cc1	9.7 (≈ 30.3 µM)	3.3 (≈ 10.3 µM)	> 50	5.62	10.9 (≈ 34 µM)
O=C1OCC(Nc2ccccc2Cl)=C1c1ccc(Br)cc1	49.3 (≈ 135 µM)	34.6 (≈ 94.9 µM)	> 50	4.68	> 50

Structure (SMILES)	MIC50 (Candida albicans) [µg/mL]	MIC50 (Staphylococcus aureus) [µg/mL]	MIC50 (Escherichia coli) [µg/mL]	pIC50 [1]	MIC50 (Bacillus subtilis) [µg/mL]
O=C1OCC(Nc2ccccc2Cl)=C1c1ccccc1	> 50	> 50	> 50	4.05	> 50
CC1(C)S[C@@H]2[C@H](NC(=O)Cc3ccccc3)C(=O)N2[C@H]1C(=O)O [PENICILLIN G]			2 (≈ 5.98 µM)		
O=C1OCC(Nc2cccc([N+](=O)[O-])c2)=C1c1ccccc1	> 50	> 50	> 50	4.35	> 50
O=C1OCC(Nc2cc(Br)cc(Br)c2)=C1c1ccc(Br)cc1	49.2 (≈ 101 µM)	23.5 (≈ 48.2 µM)	> 50	4.87	> 50
O=C1OCC(Nc2cc(Cl)cc(Cl)c2)=C1c1cccc(Br)c1	5.4 (≈ 13.5 µM)	0.06 (≈ 0.15 µM)	> 50	7.05	1.2 (≈ 3.01 µM)
O=C1OCC(Nc2ccc(Br)cc2)=C1c1cccc(Br)c1	18.7 (≈ 45.7 µM)	6.5 (≈ 15.9 µM)	> 50	5.27	31.6 (≈ 77.2 µM)
O=C1OCC(Nc2cc(Cl)cc(Cl)c2)=C1c1cccc(Cl)c1	10.1 (≈ 28.5 µM)	2.9 (≈ 8.18 µM)	> 50	5.54	13.4 (≈ 37.8 µM)
COc1ccccc1NC1=C(c2ccc(Br)cc2)C(=O)OC1	> 50	> 50	> 50	4.43	> 50
O=C1OCC(Nc2ccccn2)=C1c1ccc(Br)cc1	> 50	39 (≈ 118 µM)	> 50	4.59	> 50
O=C1OCC(Nc2ccccc2[N+](=O)[O-])=C1c1ccc(Br)cc1	> 50	> 50	> 50	4.17	> 50
O=C1OCC(Nc2cccc(Cl)c2)=C1c1cccc(Cl)c1	12.2 (≈ 38.1 µM)	4.6 (≈ 14.4 µM)	> 50	5.37	11.7 (≈ 36.5 µM)
NC[C@H]1O[C@H](O[C@H]2[C@H](O)[C@@H](O[C@H]3O[C@H](CO)[C@@H](O)[C@H](N)[C@H]3O)[C@H](N)C[C@@H]2N)[C@H](O)[C@@H](O)[C@@H]1O [KANAMYCIN]		1.1 (≈ 2.27 µM)			0.42 (≈ 0.867 µM)
O=C1OCC(Nc2cc(Br)cc(Br)c2)=C1c1ccc(F)cc1	28.6 (≈ 67 µM)	10.2 (≈ 23.9 µM)	> 50	5.04	38.6 (≈ 90.4 µM)
O=C1OCC(Nc2cccc(O)c2)=C1c1ccc(Br)cc1	> 50	25.2 (≈ 72.8 µM)	> 50	4.81	> 50
O=C1OCC(Nc2ccccc2)=C1c1ccc(Br)cc1	37.5 (≈ 114 µM)	27.8 (≈ 84.2 µM)	> 50	4.78	41.7 (≈ 126 µM)
O=C1OCC(Nc2ccccc2Cl)=C1c1cccc(Cl)c1	46.8 (≈ 146 µM)	21.5 (≈ 67.2 µM)	> 50	4.80	47.5 (≈ 148 µM)
O=C1OCC(Nc2ccc(Br)cc2)=C1c1ccc(Br)cc1	41.8 (≈ 102 µM)	23.1 (≈ 56.5 µM)	> 50	4.94	> 50
O=C1OCC(Nc2ccccc2[N+](=O)[O-])=C1c1ccccc1	> 50	> 50	> 50	< 4.00	> 50
COc1ccc(C2=C(Nc3cc(Cl)cc(Cl)c3)COC2=O)cc1	7.2 (≈ 20.6 µM)	1.8 (≈ 5.14 µM)	> 50	5.80	9.6 (≈ 27.4 µM)
